# Assay results: ChEMBL document CHEMBL4834420, “Projected Dose Optimization of Amino- and Hydroxypyrrolidine Purine PI3Kδ Immunomodulators” (J Med Chem, 2021)
# Legend:
# [1] = Plasma clearance in Beagle dog at 0.25 mg/kg, iv or 0.5 mg/kg, po; assay type: ADME, organism-based, Canis lupus familiaris
# [2] = Oral bioavailability in Wistar Han rat; assay type: ADME, organism-based; conditions: in vivo
# [3] = target: PI3-kinase p110-delta/p85-alpha (Homo sapiens, UniProt O00329); test: Inhibition of N-terminal His6-tagged recombinant full length human p110delta/untagged recombinant full length human p85alpha expressed in baculovirus infected Sf21 insect cells using PIP2 as substrate preincubated for 15 mins followed by substrate addition and measured after 1 hr by HTRF assay
# Cytochrome P450 2C9 = Cytochrome P450 2C9 (Homo sapiens, UniProt P11712); test: Inhibition of CYP2C9 (unknown origin); assay type: ADME
# [4] = Volume of distribution in Beagle dog; assay type: ADME, Canis lupus familiaris; conditions: in vivo
# [5] = target: T1, Phosphatidylinositol 4,5-bisphosphate 3-kinase catalytic subunit delta isoform (Homo sapiens, UniProt O00329); test: Inhibition of PI3Kdelta in human whole blood assessed as reduction in anti-CD79b antibody-induced CD69 expression preincubated for 60 mins followed by anti-CD79b antibody stimulation and measured after 3 hrs by FACS analysis; assay type: tissue-based
# T1 sequence (O00329 whole entry): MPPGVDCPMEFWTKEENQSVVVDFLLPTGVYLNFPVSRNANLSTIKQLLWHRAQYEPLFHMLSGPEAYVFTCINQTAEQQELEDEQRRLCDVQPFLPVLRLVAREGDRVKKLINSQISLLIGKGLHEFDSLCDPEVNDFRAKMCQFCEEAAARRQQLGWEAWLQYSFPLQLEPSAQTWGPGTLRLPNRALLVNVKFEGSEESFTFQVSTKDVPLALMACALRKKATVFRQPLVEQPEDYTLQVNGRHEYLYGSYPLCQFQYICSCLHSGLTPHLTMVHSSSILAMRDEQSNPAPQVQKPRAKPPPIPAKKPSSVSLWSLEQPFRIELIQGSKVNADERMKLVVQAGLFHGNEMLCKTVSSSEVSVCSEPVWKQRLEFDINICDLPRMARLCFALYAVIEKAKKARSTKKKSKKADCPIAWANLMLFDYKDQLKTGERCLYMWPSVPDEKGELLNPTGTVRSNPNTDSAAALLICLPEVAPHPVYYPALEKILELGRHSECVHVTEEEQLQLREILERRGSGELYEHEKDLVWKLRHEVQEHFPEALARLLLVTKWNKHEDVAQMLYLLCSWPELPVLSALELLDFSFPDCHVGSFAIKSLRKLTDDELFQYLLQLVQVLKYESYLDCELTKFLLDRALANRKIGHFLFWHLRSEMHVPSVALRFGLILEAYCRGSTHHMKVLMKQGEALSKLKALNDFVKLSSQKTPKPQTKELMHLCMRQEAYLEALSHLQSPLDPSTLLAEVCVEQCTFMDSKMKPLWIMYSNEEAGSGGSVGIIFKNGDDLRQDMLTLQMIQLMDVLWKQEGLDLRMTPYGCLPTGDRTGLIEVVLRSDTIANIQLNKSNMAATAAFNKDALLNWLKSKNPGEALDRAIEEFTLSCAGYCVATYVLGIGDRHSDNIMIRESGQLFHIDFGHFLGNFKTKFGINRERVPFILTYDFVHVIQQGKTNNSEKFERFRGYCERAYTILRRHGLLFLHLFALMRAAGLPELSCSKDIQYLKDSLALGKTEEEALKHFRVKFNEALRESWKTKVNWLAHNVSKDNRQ
# [6] = Inhibition of adenosine transporter in human HeLa cells assessed as reduction in [3H]adenosine uptake preincubated for 30 mins followed by [3H]adenosine addition and measured after 60 mins; assay type: cell-based
# [7] = Intrinsic clearance in human hepatocytes; assay type: ADME, cell-based, Hepatocyte
# [8] = Plasma protein binding in Brown Norway rat at 10 mg/kg, po; assay type: ADME, organism-based; conditions: read-out: PPB (converted)
# [9] = target: T2, Phosphatidylinositol 4,5-bisphosphate 3-kinase catalytic subunit delta isoform (Mus musculus, UniProt O35904); test: Inhibition of mouse PI3Kdelta
# T2 sequence (O35904 whole entry): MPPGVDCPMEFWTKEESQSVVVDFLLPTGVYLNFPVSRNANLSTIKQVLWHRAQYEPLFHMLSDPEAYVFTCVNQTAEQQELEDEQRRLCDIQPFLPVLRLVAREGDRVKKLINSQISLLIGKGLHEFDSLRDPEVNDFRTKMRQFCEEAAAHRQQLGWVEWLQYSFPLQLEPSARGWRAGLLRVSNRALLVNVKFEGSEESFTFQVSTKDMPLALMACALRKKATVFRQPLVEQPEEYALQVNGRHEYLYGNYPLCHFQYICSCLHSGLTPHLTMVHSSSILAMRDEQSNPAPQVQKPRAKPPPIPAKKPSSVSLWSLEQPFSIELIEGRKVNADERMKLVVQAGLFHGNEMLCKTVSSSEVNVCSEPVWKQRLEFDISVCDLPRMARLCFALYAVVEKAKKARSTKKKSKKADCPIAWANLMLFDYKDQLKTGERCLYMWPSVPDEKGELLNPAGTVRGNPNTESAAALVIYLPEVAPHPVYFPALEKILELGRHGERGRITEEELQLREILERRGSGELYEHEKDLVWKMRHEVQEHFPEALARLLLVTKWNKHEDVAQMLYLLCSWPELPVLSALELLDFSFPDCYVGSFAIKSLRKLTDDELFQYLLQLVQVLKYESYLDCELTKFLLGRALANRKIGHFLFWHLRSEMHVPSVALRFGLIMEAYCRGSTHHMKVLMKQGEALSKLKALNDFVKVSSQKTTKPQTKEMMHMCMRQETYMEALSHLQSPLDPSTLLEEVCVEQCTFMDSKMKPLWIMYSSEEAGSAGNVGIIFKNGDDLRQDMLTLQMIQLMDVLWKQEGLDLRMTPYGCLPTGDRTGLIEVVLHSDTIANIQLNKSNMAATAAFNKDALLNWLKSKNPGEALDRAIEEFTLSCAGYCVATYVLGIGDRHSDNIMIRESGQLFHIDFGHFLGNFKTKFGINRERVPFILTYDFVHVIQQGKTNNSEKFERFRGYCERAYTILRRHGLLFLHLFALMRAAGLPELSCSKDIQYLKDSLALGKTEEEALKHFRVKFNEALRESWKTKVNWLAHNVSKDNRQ
# [10] = Unbound Cmax in C57BL/6 mouse at 100 mg/kg; assay type: ADME, organism-based; conditions: in vivo
# Summary of the method: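 C57BL/6-Foxp3-GFP reporter mice were dosed at 30 and 100 mg/kg/day for up to 7 days, with exposure determined at 100 mg/kg. The unbound Cmax and trough values were derived from total plasma levels. Treg readout was bioluminescence imaging 10 min after 3 mg luciferin ip, reported as radiance in photons/s/cm²/steradian.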
# [11] = Protein binding in Beagle dog plasma; assay type: ADME, cell-free, Canis lupus familiaris; conditions: read-out: PPB (converted)
# [12] = target: T1, Phosphatidylinositol 4,5-bisphosphate 3-kinase catalytic subunit delta isoform; test: Inhibition of PI3Kdelta in human Ramos cells assessed as reduction in anti-IgM-antibody-induced phosphorylation of AKT at Ser473 residue preincubated for 20 mins followed by anti-IgM antibody stimulation and measured after 30 mins by alphascreen assay; assay type: cell-based
# Chain of PI3-kinase p110-delta/p85-alpha (P27986 whole entry, one chain of several): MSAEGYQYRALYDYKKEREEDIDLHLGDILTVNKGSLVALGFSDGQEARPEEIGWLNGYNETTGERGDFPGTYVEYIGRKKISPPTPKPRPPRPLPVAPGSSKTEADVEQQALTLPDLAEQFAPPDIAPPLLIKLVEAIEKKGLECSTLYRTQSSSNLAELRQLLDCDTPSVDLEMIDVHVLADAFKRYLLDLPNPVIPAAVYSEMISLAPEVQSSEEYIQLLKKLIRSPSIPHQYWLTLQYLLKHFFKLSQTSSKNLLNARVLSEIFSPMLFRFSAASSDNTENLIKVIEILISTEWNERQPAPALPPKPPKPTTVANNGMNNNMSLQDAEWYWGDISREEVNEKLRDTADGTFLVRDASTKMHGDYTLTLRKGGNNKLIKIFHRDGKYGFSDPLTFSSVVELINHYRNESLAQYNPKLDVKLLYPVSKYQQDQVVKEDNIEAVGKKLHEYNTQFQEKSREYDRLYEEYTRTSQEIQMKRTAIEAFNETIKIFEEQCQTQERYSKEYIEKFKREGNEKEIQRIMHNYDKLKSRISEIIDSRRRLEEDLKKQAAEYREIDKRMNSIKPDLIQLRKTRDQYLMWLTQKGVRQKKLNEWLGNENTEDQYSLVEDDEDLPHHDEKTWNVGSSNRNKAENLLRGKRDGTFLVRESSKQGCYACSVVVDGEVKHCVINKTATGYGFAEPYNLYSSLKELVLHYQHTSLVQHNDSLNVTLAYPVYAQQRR
# Chain of Cytochrome P450 2C9 (P11712 whole entry): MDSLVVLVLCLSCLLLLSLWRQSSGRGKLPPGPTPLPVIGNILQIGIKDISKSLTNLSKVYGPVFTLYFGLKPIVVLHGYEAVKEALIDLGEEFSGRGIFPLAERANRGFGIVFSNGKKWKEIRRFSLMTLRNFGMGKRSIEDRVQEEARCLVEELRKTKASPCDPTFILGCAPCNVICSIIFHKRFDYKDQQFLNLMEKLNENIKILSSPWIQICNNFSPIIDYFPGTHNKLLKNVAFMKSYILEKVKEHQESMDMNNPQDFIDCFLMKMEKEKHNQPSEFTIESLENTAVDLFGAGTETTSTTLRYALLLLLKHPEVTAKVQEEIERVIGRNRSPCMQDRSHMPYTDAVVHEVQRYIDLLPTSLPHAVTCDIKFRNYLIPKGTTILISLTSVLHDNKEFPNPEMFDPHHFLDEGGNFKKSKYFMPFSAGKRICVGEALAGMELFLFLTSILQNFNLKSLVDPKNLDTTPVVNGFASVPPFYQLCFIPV
structure (smiles),measurement,setting,value
CCn1c(-c2cnc(C)nc2)nc2c(N[C@H]3CCN(C(=O)C4CC4)C3)ncnc21,clearance,[1],4.3 mL/min/kg
same,bioavailability,[2],55%
same,IC50,[3],1.6 nM
same,IC50,Cytochrome P450 2C9,> 50000 nM
same,Vd,[4],1.5 L/kg
same,IC50,[5],65 nM
same,IC50,[6],5000 nM
same,CLint scaled,[7],< 2 mL/min/kg
same,fraction unbound,[8],0.59
same,IC50,[9],2.2 nM
same,fCmax,[10],16 µM
same,fraction unbound,[11],0.9
same,IC50,[12],20 nM
